Data published in ChEMBL document CHEMBL3414544, “PAINS in the assay: chemical mechanisms of assay interference and promiscuous enzymatic inhibition observed during a sulfhydryl-scavenging HTS” (J Med Chem, 2015).
Active and inactive are the calls of the source.

Tests used:
[1] = Fluorescence quenching assessed as fluorescence signal reduction at 10 uM after 10 mins; type: physicochemical
Procedure, shortened: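 CPM (20 μM final) and CoA (5 μM final) reacted to completion in assay buffer (stable plateau, usually ~5 min); adduct solution added to wells preplated with compound; shaken 5 min, equilibrated 5 min at room temperature; fluorescence intensity read as percent signal reduction versus DMSO controls. Flagged as quencher at >20% signal reduction at 10 μM final compound.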

[2] = Fluorescence quenching in HTS buffer assessed as fluorescence signal reduction at 10 uM after 10 mins; type: physicochemical
[3] = biological target: T1, Histone acetyltransferase RTT109 (Saccharomyces cerevisiae (strain ATCC 204508 / S288c) (Baker's yeast)) (UniProt Q07794); assay: Inhibition of Vps75-stimulated recombinant Saccharomyces cerevisiae histone acetyltransferase Rtt109 assessed as H3K56 acetylated product at […] after 45 mins by Slot bolt inhibiton assay
T1 sequence (whole entry): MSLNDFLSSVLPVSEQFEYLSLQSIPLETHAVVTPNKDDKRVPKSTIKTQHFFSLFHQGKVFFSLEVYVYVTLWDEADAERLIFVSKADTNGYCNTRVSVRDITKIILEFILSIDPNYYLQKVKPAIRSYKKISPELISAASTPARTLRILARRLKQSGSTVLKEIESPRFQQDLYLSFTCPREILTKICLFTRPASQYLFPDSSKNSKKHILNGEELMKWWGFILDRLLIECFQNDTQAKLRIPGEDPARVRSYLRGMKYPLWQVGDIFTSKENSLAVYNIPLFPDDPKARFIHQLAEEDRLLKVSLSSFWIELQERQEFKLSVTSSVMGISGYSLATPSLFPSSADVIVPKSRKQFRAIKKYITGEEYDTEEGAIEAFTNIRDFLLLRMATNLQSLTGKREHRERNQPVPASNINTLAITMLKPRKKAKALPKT

[4] = Fluorescence quenching in HTS buffer with […] CoA assessed as fluorescence signal reduction at 10 uM after 10 mins; type: physicochemical
[5] = Fluorescence quenching in HTS buffer with 20 uM 7-diethylamino-3-(4'-maleimidyl-phenyl)-4-methylcoumarin assessed as fluorescence signal reduction at 10 uM after 10 mins; type: physicochemical
[6] = biological target: T1, Histone acetyltransferase RTT109 (Saccharomyces cerevisiae (strain ATCC 204508 / S288c) (Baker's yeast)); assay: Inhibition of Vps75-stimulated recombinant Saccharomyces cerevisiae histone acetyltransferase Rtt109 assessed as H3K27 acetylated product at […] after 45 mins by Slot bolt inhibiton assay

Activity [1]	Activity [2]	Activity [3]	Activity [4]	Activity [5]	Activity [6]	SMILES
Not Active	Not Active	Active	Not Active	Not Active	Active	O=C1CC(Sc2nnc(-c3ccccc3O)o2)C(=O)N1c1ccccc1 (stereo unspecified)
Not Active	Not Active	Active	Not Active	Not Active	Active	Cc1occc1-c1nnc(SC2=CS(=O)(=O)c3ccccc32)o1
Not Active	Not Active	Active	Not Active	Not Active	Active	Cc1nnc(SC2CC(=O)N(c3ccc(Br)cc3)C2=O)s1 (stereo unspecified)
Not Active	Not Active	Active	Not Active	Not Active	Active	O=S(=O)(C[n+]1sc(Nc2ccc(Cl)cc2Cl)nc1-c1ccccc1)c1ccccc1.[Cl-]
Not Active	Not Active	Active	Not Active	Not Active	Active	COc1ccc(Nc2nc(-c3ccc(C)cc3)[n+](Cc3ccccc3)s2)cc1.[Cl-]
Not Active	Not Active	Active	Not Active	Not Active	Active	COc1ccc(-c2nc(N)s[n+]2-c2ccccc2)cc1.[Cl-]
Not Active	Not Active	Active	Not Active	Not Active	inactive	O=S(=O)(Nc1cc(Br)c(O)c2ccccc12)c1ccc2ccccc2c1
Not Active	Not Active	Active	Not Active	Not Active	Active	Cc1ccc(-c2nc(Nc3ccccc3)s[n+]2CS(=O)(=O)c2ccccc2)cc1.[Cl-]
Not Active	Not Active	Active	Not Active	Not Active	Active	O=S1(=O)C=C(Sc2nn(-c3ccccc3)c(=S)s2)c2ccccc21
Not Active	Not Active	Active	Not Active	Not Active	Active	COc1ccc(N2C(=O)CC(Sc3nnc(-c4ccccc4)o3)C2=O)cc1 (stereo unspecified)
Not Active	Not Active	Active	Not Active	Not Active	Active	Cc1ccc(-c2nnc(SC3CC(=O)N(c4ccc5ccccc5c4)C3=O)[nH]2)cc1 (stereo unspecified)
Not Active	Not Active	Active	Not Active	Not Active	Active	O=C1CC(Sc2nnnn2-c2ccccc2)C(=O)N1c1ccc([N+](=O)[O-])cc1 (stereo unspecified)
Not Active	Not Active	Active	Not Active	Not Active	Active	Cc1ccc(-c2nnc(SC3CC(=O)N(c4ccc(Oc5ccccc5)cc4)C3=O)[nH]2)cc1 (stereo unspecified)
Not Active	Not Active	Active	Not Active	Not Active	Active	Cn1c(Sc2ccc([N+](=O)[O-])c3nonc23)nnc1-c1ccccc1
Not Active	Not Active	Active	Not Active	Not Active	Active	O=C1CC(Sc2nnc(-c3ccccc3)[nH]2)C(=O)N1c1ccc(Oc2ccccc2)cc1 (stereo unspecified)
Not Active	Not Active	Active	Not Active	Not Active	Active	[Br-].c1ccc(Nc2nc(-c3ccccc3)[n+](-c3ccccc3)s2)cc1

The next lines start with the molecule.

SMILES	Activity [1]	Activity [2]	Activity [3]	Activity [4]	Activity [5]	Activity [6]
Cc1ccc(S(=O)(=O)C2=CS(=O)(=O)c3ccccc32)cc1	Not Active	Not Active	Active	Not Active	Not Active	Active
O=S(=O)(Nc1ccc(O)c(Br)c1)c1ccc(Cl)cc1	Not Active	Not Active	inactive	Not Active	Not Active	inactive
O=[N+]([O-])c1cc(Br)c2nsnc2c1Sc1nnnn1C1CCCCC1	Not Active	Not Active	Active	Not Active	Not Active	Active
CC(C)c1ccc(S(=O)(=O)Nc2cc(Sc3nc[nH]n3)c(O)c3ccccc23)cc1	Not Active	Not Active	Active	Not Active	Not Active	Active
O=S(=O)(Nc1cc(Sc2ccccc2)c(O)c2ccccc12)c1ccccc1	Not Active	Not Active	Active	Not Active	Not Active	Active
[O-][Cl+3]([O-])([O-])[O-].c1ccc(C[n+]2sc(N(c3ccccc3)c3ccccc3)nc2-c2ccccc2)cc1	Not Active	Not Active	Active	Not Active	Not Active	Active
CCC(=O)OCCNc1cc(Sc2nnc(-c3ccccc3)s2)c2nonc2c1[N+](=O)[O-]	Not Active	Not Active	Active	Not Active	Not Active	Active
c1ccc(C[n+]2sc(Nc3ccccc3)nc2-c2ccccc2)cc1	–	–	Active	–	–	Active
O=C(O)c1ccc(S(=O)(=O)Nc2cc(Br)c(O)c3ccccc23)cc1	Not Active	Not Active	Active	Not Active	Not Active	Active
CC(C)c1ccc(S(=O)(=O)Nc2ccc(O)c(Br)c2)cc1	Not Active	Not Active	inactive	Not Active	Not Active	inactive
O=[N+]([O-])c1ccc(Sc2cccc(Cl)c2)c2nonc12	–	–	Active	–	–	Active
Cc1ccc(S(=O)(=O)C[n+]2sc(N(c3ccccc3)c3ccccc3)nc2-c2ccccc2)cc1	–	–	inactive	–	–	inactive
O=c1[nH]c(Sc2c([N+](=O)[O-])cc(Br)c3nsnc23)nc2ccccc12	Not Active	Not Active	Active	Not Active	Not Active	Active
CCOc1ccc(Nc2nc(-c3ccc(C)cc3)[n+](Cc3ccc([N+](=O)[O-])cc3)s2)cc1.[Br-]	Not Active	Not Active	Active	Not Active	Not Active	Active
Cc1ccc(-c2nc(N(c3ccccc3)c3ccccc3)s[n+]2CS(=O)(=O)c2ccccc2)cc1.[O-][Cl+3]([O-])([O-])[O-]	Not Active	Not Active	inactive	Not Active	Not Active	inactive
Cc1cc(C)c(S(=O)(=O)Nc2cc(Br)c(O)c3ccccc23)c(C)c1	Not Active	Not Active	Active	Not Active	Not Active	Active
CSc1nsc(SC2=CS(=O)(=O)c3ccccc32)n1	Not Active	Not Active	Active	Not Active	Not Active	Active
